Publication PMC9177960 (Nucleic Acids Research, 2022)

Assays:
MurR = biological target: T1, MurR (Escherichia coli, UniProt P77245); assay: ITC binding between MurR and ligands
T1 sequence (P77245 1-285): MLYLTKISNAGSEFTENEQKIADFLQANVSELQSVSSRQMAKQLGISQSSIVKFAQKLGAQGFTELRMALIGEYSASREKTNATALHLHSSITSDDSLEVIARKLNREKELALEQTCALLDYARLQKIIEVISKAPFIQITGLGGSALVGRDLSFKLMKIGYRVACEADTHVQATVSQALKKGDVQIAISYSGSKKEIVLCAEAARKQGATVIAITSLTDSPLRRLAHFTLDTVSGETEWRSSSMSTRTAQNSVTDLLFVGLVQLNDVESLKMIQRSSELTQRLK
How it was run: (§1)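 MurR (wild type or point mutant) was expressed from pET28a in E. coli BL21(DE3), His6-tag removed with HRV3C, and gel-filtered. Protein at 50 µM in the cell; ligand at 500 µM in the syringe. Both were in 100 mM NaCl, 10 mM Tris-HCl pH 7.5, 1 mM DTT. Run at 25 °C, stirring 750 rpm, 120 s between injections. Data background-subtracted to give association constants; triplicate runs.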

[1] = test system: MurR binding to the operator site; details: previous studies; cited from earlier work
[2] = biological target: T2, MurR/operator DNA complex (Escherichia coli, UniProt P77245); assay: EMSA of MurR with murR-murQ intergenic region DNA; type: biochemical; details: for effect on MurR-DNA binding at high concentration: EMSA, 1, 10, 20, 40 mM, effect of GlcNAc-6-P at 40 mM
T2 sequence (P77245 1-285): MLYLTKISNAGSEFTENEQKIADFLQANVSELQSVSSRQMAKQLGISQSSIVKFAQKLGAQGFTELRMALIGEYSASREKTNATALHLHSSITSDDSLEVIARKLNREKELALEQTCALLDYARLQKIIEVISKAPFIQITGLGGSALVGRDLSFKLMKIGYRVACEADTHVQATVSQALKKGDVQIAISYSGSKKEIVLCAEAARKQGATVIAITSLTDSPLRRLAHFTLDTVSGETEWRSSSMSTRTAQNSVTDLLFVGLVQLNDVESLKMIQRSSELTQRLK

[3] = test system: MurR-controlled eGFP expression (pUC19-murR-eGFP); assay: CFPS eGFP fluorescent quantitation assay, WT MurR; type: biochemical, Escherichia coli; details: plasmid 5.8 nM, protein 1:100 molar ratio, different ligand concentrations
How it was run: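 Reporter plasmid: T7 promoter, RBS, eGFP coding sequence and the murQ–murR intergenic region. MurR proteins were expressed in E. coli BL21(DE3) with an N-terminal His6 tag, which was cleaved off by HRV3C protease, then purified by size exclusion. In cell-free protein synthesis, 5.8 nM plasmid was mixed with protein at a 1:100 plasmid:protein molar ratio and graded MurNAc-6-P or GlcNAc-6-P. eGFP fluorescence was read on a real-time PCR instrument, in triplicate.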

[4] = test system: mutant MurR proteins/promoter DNA complexes; assay: EMSA of mutant MurR proteins with promoter DNA; type: biochemical, Escherichia coli; details: all MurR proteins (WT and mutants) at the tested concentrations
mutant MurR proteins = assay: ITC binding of GlcNAc-6-P to mutant MurR proteins; set-up: species or system Escherichia coli; details: mutant proteins of Supplementary Figure S14A and B
How it was run: as §1

SEC + AUC = biological target: the molecule itself; assay: SEC + AUC
crystal structure = biological target: the molecule itself; assay: crystal structure

## CC(=O)N[C@@H]1[C@@H](O)[C@H](O)[C@@H](CO)O[C@H]1O [GlcNAc, N-acetylglucosamine]
MurR; ligand titrated into WT MurR
  interaction with MurR in ITC: no interaction
[1]
  effect on MurR binding to the operator: no effect

## CC(=O)N[C@H]1C(O)O[C@H](CO)[C@@H](O)[C@@H]1O[C@H](C)C(=O)N[C@@H](C)C(=O)N[C@H](CCC(=O)O)C(N)=O (mixture of isomers) [muramyl dipeptide]
[1]
  effect on MurR binding to the operator: no effect

## O=S(=O)([O-])[O-].[Na+].[Na+] [sodium sulfate]
[2]
  effect on MurR-DNA binding at high concentration: not affected

## CC(=O)N[C@H]1C(O)O[C@H](COP(=O)(O)O)[C@@H](O)[C@@H]1O (stereo partly shown) [GlcNAc-6-P, N-acetylglucosamine-6-phosphate]
[3]
  effect on eGFP fluorescence: made no visible difference
MurR
  Kd: 17.6 µM
[4]
  sensitivity of MurR/DNA complexes to ligand: insensitive
Mutant MurR proteins
  association constant (Ka) values compared with WT MurR: Smaller
[1]
  effect on MurR binding to the operator: no effect
[2]; EMSA, 200 nM MurR, ligand 1, 10, 100, 1000 μM
  relief of the retardation of DNA migration: negligible
[2]
  effect on MurR-DNA binding at high concentration: a certain portion of the DNA was dissociated from MurR

B1: full-length MurR (natural protein, Escherichia coli MG1655, UniProt P77245 1-285, looked up)
chain: MLYLTKISNAGSEFTENEQKIADFLQANVSELQSVSSRQMAKQLGISQSSIVKFAQKLGAQGFTELRMALIGEYSASREKTNATALHLHSSITSDDSLEVIARKLNREKELALEQTCALLDYARLQKIIEVISKAPFIQITGLGGSALVGRDLSFKLMKIGYRVACEADTHVQATVSQALKKGDVQIAISYSGSKKEIVLCAEAARKQGATVIAITSLTDSPLRRLAHFTLDTVSGETEWRSSSMSTRTAQNSVTDLLFVGLVQLNDVESLKMIQRSSELTQRLK
SEC + AUC
  stoichiometry N: 4

B2: truncated protein MurRT2 (D95 to K285) (domain or fragment, Escherichia coli MG1655, UniProt P77245 95-285, looked up)
chain: DDSLEVIARKLNREKELALEQTCALLDYARLQKIIEVISKAPFIQITGLGGSALVGRDLSFKLMKIGYRVACEADTHVQATVSQALKKGDVQIAISYSGSKKEIVLCAEAARKQGATVIAITSLTDSPLRRLAHFTLDTVSGETEWRSSSMSTRTAQNSVTDLLFVGLVQLNDVESLKMIQRSSELTQRLK
Crystal structure
  binding result: binds
